Results published in ChEMBL document CHEMBL1914457, “Syntheses of phenylpyrazolodiazepin-7-ones as conformationally rigid analogs of aminopyrazole amide scaffold and their antiproliferative effects on cancer cells” (Bioorg Med Chem, 2011).

Legend:
[1] = Growth inhibition of human A375P cells after 24 hrs by MTT assay; format: functional
How it was run: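 A375P cells grown in DMEM with 10% FBS and 1% penicillin/streptomycin at 37 °C, 5% CO2. Cells lifted with 0.05% trypsin-0.02% EDTA, seeded at 5 × 10^3 cells/well and held 24 h before treatment. Compounds given as a threefold serial dilution over 12 points. Viability read by MTT reduction (CellTiter 96) as absorbance at 590 nm; IC50 fitted from the curve.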

U-937 = assay: Growth inhibition of human U937 cells after 24 hrs by thiazolyl blue tetrazolium bromide staining-based MTT assay; format: functional; settings: U-937, 24 h
How it was run: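 U937 cells kept in RPMI 1640 with 10% FBS, 1% penicillin/streptomycin and 25 mM HEPES at 37 °C, 5% CO2. Seeded at 5 × 10^3 cells/well and incubated 24 h before treatment. Compounds given as a threefold serial dilution over 12 points. Viability read by MTT reduction with thiazolyl blue tetrazolium bromide as absorbance at 570 nm.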

[2] = molecular target: T1, Serine/threonine-protein kinase mTOR (Homo sapiens, UniProt P42345); assay: Inhibition of MTOR
[3] = molecular target: Dual specificity mitogen-activated protein kinase kinase 1 (Homo sapiens) (UniProt Q02750); assay: Inhibition of MEK1 at 10 uM
[4] = molecular target: Focal adhesion kinase 1 (Homo sapiens) (UniProt Q05397); assay: Inhibition of FAK at 10 uM
[5] = molecular target: T2, RAF proto-oncogene serine/threonine-protein kinase (Homo sapiens, UniProt P04049); assay: Inhibition of human CRAF using [gamma-33P]ATP at 10 uM after 40 mins by scintillation counting
How it was run: (§1)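 Human c-Raf (5–10 mU) was run in 25 mM Tris pH 7.5 with 0.02 mM EGTA, 10 mM Mg acetate and 0.66 mg/mL myelin basic protein as substrate. The reaction was started with Mg–[γ-33P]ATP (about 500 cpm/pmol; ATP concentration not stated) and run 40 min at room temperature. It was stopped with 3% phosphoric acid, spotted on P30 filtermat, washed in 75 mM phosphoric acid and methanol, and scintillation counted.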

[6] = molecular target: Serine/threonine-protein kinase PLK1 (Homo sapiens) (UniProt P53350); assay: Inhibition of PLK1 at 10 uM
[7] = molecular target: Macrophage colony-stimulating factor 1 receptor (Homo sapiens) (UniProt P07333); assay: Inhibition of FMS at 10 uM
[8] = molecular target: Macrophage-stimulating protein receptor (Homo sapiens) (UniProt Q04912); assay: Inhibition of RON at 10 uM
[9] = molecular target: Epidermal growth factor receptor (Homo sapiens) (UniProt P00533); assay: Inhibition EGFR at 10 uM
[10] = molecular target: Tyrosine-protein kinase JAK3 (Homo sapiens) (UniProt P52333); assay: Inhibition of JAK3 at 10 uM
[11] = test system: Serine/threonine-protein kinase B-raf (Homo sapiens), P15056 [V600E]; assay: Inhibition of BRAF V599E mutant at 10 uM
[12] = molecular target: T3, Phosphatidylinositol 4,5-bisphosphate 3-kinase catalytic subunit alpha isoform (Homo sapiens, UniProt P42336); assay: Inhibition of PI3Kalpha at 10 uM
[13] = molecular target: Mitogen-activated protein kinase 8 (Homo sapiens) (UniProt P45983); assay: Inhibition of JNK1 at 10 uM
[14] = molecular target: Tyrosine-protein kinase ABL1 (Homo sapiens) (UniProt P00519); assay: Inhibition of Abl1 at 10 uM
[15] = molecular target: Tyrosine-protein kinase SYK (Homo sapiens) (UniProt P43405); assay: Inhibition of SYK at 10 uM
[16] = molecular target: RAC-alpha serine/threonine-protein kinase (Homo sapiens) (UniProt P31749); assay: Inhibition of AKT1 at 10 uM
[17] = molecular target: Fibroblast growth factor receptor 3 (Homo sapiens) (UniProt P22607); assay: Inhibition of FGFR3 at 10 uM
[18] = molecular target: Fibroblast growth factor receptor 2 (Homo sapiens) (UniProt P21802); assay: Inhibition of FGFR2 at 10 uM
[19] = molecular target: Receptor-type tyrosine-protein kinase FLT3 (Homo sapiens) (UniProt P36888); assay: Inhibition of FLT3 at 10 uM
[20] = molecular target: T2, RAF proto-oncogene serine/threonine-protein kinase; assay: Inhibition of human CRAF using [gamma-33P]ATP after 40 mins by scintillation counting; how it was run: as §1
[21] = molecular target: T3, Phosphatidylinositol 4,5-bisphosphate 3-kinase catalytic subunit alpha isoform; assay: Inhibition of PI3Kalpha
[22] = molecular target: Mitogen-activated protein kinase 14 (Homo sapiens) (UniProt Q16539); assay: Inhibition of p38alpha at 10 uM
[23] = molecular target: Insulin-like growth factor 1 receptor (Homo sapiens) (UniProt P08069); assay: Inhibition of IGF1R at 10 uM
[24] = molecular target: Proto-oncogene tyrosine-protein kinase Src (Homo sapiens) (UniProt P12931); assay: Inhibition cSRC at 10 uM
[25] = molecular target: Hepatocyte growth factor receptor (Homo sapiens) (UniProt P08581); assay: Inhibition of cMet at 10 uM
[26] = molecular target: ALK tyrosine kinase receptor (Homo sapiens) (UniProt Q9UM73); assay: Inhibition of Alk at 10 uM
[27] = molecular target: Aurora kinase A (Homo sapiens) (UniProt O14965); assay: Inhibition of Aurora-A at 10 uM
[28] = molecular target: Mitogen-activated protein kinase 1 (Homo sapiens) (UniProt P28482); assay: Inhibition of ERK2 at 10 uM
[29] = molecular target: Glycogen synthase kinase-3 beta (Homo sapiens) (UniProt P49841); assay: Inhibition of GSK3-beta at 10 uM
[30] = molecular target: Proto-oncogene tyrosine-protein kinase ROS (Homo sapiens) (UniProt P08922); assay: Inhibition of ROS at 10 uM
[31] = molecular target: Serine/threonine-protein kinase B-raf (Homo sapiens, UniProt P15056, V600E); assay: Inhibition of BRAF V600E mutant
[32] = molecular target: Tyrosine-protein kinase Lyn (Homo sapiens) (UniProt P07948); assay: Inhibition of LYN at 10 uM
[33] = molecular target: BDNF/NT-3 growth factors receptor (Homo sapiens) (UniProt Q16620); assay: Inhibition of TRKB at 10 uM
[34] = molecular target: Cyclin-dependent kinase 2/cyclin E1 (Homo sapiens) (UniProt P24864+P24941); assay: Inhibition of CDK2/Cyclin E at 10 uM; format: protein-complex assay
[35] = molecular target: T1, Serine/threonine-protein kinase mTOR; assay: Inhibition of MTOR at 10 uM
[36] = molecular target: Vascular endothelial growth factor receptor 2 (Homo sapiens) (UniProt P35968); assay: Inhibition of KDR at 10 uM
[37] = molecular target: Mitogen-activated protein kinase 10 (Homo sapiens) (UniProt P53779); assay: Inhibition of JNK3 at 10 uM
[38] = molecular target: Tyrosine-protein kinase Lck (Homo sapiens) (UniProt P06239); assay: Inhibition of LCK at 10 uM
[39] = molecular target: Mast/stem cell growth factor receptor Kit (Homo sapiens) (UniProt P10721); assay: Inhibition of cKIT at 10 uM
[40] = molecular target: Cyclin-dependent kinase 1/cyclin B1 (Homo sapiens) (UniProt P06493+P14635); assay: Inhibition of CDK1/Cyclin B at 10 uM; format: protein-complex assay

T2 sequence (P04049 whole entry): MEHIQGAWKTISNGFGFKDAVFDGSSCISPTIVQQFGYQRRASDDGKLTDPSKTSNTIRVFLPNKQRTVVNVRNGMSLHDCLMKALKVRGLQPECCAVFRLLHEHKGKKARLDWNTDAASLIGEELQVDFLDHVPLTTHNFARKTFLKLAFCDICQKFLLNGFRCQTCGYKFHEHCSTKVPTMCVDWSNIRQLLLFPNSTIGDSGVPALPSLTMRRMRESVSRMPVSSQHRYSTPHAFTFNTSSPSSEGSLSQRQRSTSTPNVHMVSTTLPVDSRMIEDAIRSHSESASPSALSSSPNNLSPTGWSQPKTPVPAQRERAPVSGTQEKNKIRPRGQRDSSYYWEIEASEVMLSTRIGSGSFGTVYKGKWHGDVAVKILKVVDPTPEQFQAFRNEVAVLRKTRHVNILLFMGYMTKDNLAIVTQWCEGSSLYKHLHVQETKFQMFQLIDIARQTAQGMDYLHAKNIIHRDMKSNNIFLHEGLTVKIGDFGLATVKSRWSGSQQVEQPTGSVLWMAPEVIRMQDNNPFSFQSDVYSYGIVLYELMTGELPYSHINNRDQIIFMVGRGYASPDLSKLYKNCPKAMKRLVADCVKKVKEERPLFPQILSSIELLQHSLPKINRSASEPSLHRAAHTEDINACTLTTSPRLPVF
T3 sequence (P42336 whole entry, canonical isoform): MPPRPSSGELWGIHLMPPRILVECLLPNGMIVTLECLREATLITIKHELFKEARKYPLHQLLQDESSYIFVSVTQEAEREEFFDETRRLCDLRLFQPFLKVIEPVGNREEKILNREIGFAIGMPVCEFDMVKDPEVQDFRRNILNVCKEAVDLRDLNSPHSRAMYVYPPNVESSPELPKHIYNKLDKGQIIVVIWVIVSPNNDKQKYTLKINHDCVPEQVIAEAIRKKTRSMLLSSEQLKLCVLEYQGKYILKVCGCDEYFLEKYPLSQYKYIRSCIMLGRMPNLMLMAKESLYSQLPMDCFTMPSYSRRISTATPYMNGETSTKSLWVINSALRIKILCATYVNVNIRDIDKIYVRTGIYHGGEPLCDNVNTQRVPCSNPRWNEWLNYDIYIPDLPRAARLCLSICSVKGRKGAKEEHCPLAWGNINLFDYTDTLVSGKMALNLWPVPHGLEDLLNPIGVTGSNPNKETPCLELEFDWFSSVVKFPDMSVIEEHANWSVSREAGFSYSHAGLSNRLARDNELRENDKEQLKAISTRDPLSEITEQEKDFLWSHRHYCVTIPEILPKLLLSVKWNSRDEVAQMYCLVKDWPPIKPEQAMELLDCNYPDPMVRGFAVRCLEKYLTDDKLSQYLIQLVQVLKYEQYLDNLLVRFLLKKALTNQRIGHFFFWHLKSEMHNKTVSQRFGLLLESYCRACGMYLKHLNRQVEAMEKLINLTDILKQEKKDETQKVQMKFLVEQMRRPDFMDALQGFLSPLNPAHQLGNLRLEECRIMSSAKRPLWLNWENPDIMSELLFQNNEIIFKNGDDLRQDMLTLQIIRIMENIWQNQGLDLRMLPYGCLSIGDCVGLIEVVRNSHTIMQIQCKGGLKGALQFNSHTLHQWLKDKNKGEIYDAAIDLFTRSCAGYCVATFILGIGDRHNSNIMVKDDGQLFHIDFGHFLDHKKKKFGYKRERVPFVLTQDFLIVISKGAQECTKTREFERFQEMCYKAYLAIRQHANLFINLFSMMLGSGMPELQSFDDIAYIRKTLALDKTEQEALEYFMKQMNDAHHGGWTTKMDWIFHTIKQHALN
Chain of Serine/threonine-protein kinase B-raf (P15056 2-766 V600E limits assumed): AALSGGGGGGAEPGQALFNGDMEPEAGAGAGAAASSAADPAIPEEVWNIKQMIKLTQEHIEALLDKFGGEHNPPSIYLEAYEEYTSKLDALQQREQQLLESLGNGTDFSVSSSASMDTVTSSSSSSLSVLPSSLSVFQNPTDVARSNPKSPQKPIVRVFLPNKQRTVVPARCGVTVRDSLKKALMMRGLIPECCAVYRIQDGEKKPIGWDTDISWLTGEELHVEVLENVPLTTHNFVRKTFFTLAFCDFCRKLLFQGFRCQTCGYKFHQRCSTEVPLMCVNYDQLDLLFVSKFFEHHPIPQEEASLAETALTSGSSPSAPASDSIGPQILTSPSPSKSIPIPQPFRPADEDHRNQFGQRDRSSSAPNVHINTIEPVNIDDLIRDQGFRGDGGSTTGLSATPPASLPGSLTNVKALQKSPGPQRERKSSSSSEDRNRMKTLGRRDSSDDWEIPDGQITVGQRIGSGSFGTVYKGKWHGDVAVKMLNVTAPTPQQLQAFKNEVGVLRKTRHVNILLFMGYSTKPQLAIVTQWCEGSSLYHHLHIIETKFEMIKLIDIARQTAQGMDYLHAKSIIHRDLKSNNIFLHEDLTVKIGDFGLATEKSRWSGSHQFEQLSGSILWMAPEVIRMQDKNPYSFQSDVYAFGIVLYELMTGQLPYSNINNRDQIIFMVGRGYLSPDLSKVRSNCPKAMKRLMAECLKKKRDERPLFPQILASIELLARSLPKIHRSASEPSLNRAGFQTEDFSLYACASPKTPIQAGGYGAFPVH
Chain of RAC-alpha serine/threonine-protein kinase (Homo sapiens) (P31749 whole entry): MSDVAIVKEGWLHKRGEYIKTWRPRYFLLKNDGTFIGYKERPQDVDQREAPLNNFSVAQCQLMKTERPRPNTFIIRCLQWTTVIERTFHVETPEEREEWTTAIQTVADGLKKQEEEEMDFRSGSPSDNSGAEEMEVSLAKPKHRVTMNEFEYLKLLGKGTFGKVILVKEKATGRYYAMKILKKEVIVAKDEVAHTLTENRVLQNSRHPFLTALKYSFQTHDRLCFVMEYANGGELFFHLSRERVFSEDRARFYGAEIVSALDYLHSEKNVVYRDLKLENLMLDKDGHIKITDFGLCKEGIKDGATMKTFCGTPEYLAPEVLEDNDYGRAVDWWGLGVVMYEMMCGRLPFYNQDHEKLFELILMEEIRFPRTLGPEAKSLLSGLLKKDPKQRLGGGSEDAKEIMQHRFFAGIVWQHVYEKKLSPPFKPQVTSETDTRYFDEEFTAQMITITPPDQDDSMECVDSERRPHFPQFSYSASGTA
Chain of Proto-oncogene tyrosine-protein kinase Src (Homo sapiens) (P12931 2-536 limits assumed): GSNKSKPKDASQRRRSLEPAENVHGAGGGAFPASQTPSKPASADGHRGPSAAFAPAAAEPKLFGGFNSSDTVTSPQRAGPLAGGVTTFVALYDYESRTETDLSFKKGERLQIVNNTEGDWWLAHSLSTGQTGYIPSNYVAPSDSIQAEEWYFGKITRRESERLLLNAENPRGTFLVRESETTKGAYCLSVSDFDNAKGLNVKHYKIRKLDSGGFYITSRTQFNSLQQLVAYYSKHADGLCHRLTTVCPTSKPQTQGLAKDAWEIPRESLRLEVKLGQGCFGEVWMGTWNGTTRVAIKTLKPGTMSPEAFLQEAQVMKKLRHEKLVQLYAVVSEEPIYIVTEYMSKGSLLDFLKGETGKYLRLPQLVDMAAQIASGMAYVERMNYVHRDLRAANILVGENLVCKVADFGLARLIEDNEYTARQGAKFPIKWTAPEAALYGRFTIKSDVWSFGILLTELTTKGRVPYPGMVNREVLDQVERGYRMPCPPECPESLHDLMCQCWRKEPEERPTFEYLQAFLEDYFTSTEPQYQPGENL
Chain of Tyrosine-protein kinase ABL1 (Homo sapiens) (P00519 whole entry): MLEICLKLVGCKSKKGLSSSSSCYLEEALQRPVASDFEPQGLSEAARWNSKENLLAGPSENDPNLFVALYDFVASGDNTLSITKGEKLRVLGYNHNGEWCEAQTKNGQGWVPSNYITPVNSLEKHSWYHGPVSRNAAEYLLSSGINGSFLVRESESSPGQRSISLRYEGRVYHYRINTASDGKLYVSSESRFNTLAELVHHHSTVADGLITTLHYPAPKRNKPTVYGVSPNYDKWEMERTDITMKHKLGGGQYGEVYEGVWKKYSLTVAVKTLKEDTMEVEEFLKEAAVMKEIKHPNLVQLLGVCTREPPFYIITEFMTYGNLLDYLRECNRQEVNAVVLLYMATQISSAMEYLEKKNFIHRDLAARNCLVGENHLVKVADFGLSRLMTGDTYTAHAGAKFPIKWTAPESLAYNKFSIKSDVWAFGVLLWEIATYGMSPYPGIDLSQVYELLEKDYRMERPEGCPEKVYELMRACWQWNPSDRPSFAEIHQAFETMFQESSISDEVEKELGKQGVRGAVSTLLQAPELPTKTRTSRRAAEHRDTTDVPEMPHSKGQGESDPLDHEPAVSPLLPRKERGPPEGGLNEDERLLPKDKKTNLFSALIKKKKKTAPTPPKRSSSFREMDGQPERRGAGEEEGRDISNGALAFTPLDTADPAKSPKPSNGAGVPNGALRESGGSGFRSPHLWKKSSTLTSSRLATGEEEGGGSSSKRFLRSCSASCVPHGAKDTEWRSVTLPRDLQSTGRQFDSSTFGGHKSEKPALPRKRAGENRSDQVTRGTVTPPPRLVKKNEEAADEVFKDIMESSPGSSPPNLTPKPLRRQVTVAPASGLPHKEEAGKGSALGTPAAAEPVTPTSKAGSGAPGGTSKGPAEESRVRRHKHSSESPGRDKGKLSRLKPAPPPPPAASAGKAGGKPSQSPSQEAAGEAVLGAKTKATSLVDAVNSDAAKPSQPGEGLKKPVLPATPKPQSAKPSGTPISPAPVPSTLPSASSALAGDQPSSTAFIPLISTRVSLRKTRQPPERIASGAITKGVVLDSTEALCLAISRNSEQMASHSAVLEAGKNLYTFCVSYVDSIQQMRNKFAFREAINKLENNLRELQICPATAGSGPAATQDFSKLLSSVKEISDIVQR
Chain of Mitogen-activated protein kinase 14 (Homo sapiens) (Q16539 whole entry): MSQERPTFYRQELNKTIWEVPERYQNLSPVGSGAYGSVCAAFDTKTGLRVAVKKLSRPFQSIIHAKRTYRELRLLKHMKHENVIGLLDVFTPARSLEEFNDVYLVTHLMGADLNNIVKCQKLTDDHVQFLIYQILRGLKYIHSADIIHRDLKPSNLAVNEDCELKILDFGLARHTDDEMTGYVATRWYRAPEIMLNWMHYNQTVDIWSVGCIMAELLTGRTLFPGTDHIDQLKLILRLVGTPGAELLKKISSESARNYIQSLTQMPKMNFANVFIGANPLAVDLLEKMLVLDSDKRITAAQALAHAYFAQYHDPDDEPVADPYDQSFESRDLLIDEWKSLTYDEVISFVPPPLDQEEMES

For `O=C1CC(c2cccc(NC(=O)Nc3ccc(Cl)c(Cl)c3)c2)=Nc2cn[nH]c2N1`, the GI50 [1] was > 30000 nM and the GI50 (U-937) was > 30000 nM.
In the case of `O=C1CC(c2ccc(NC(=O)Nc3ccc(Cl)c(C(F)(F)F)c3)cc2)=Nc2cn[nH]c2N1`, the GI50 [1] is reported as > 30000 nM and the GI50 (U-937) is reported as > 30000 nM.
For `O=C1CC(c2ccc(NC(=O)Nc3cccc(Cl)c3)cc2)=Nc2cnn(Cc3ccccc3)c2N1`, the GI50 [1] was 2070 nM and the GI50 (U-937) was 670 nM.
In the case of `COc1ccc(Cn2ncc3c2NC(=O)CC(c2cccc(NC(=O)Nc4ccc(Cl)cc4)c2)=N3)cc1`, the GI50 [1] is reported as 640 nM and the GI50 (U-937) is reported as 580 nM.
`O=c1cc(N2CCOCC2)oc2c(-c3ccccc3)cccc12` [LY-294002] showed an IC50 [2] of 6800 nM.
In the case of `COc1ccc(Cn2ncc3c2NC(=O)CC(c2cccc(NC(=O)Nc4cc(N5CCOCC5)cc(C(F)(F)F)c4)c2)=N3)cc1`, the GI50 [1] is reported as 3320 nM and the GI50 (U-937) is reported as > 30000 nM.
Molecule `COc1ccc(Cn2ncc3c2NC(=O)CC(c2cccc(NC(=O)Nc4ccc(C(F)(F)F)cc4)c2)=N3)cc1` has a GI50 [1] of 770 nM and a GI50 (U-937) of 110 nM.
With `COc1ccc(Cn2ncc3c2NC(=O)CC(c2cccc(NC(=O)Nc4ccc(Cl)c(Cl)c4)c2)=N3)cc1` the GI50 [1] was 3860 nM and the GI50 (U-937) was 14900 nM.
Work on `COc1ccc(Cn2ncc3c2NC(=O)CC(c2ccc(NC(=O)Nc4ccc(Cl)c(C(F)(F)F)c4)cc2)=N3)cc1` yielded a GI50 [1] of 3930 nM and a GI50 (U-937) of 7290 nM.
`O=C1CC(c2ccc(NC(=O)c3ccc(N4CCOCC4)c(C(F)(F)F)c3)cc2)=Nc2cnn(Cc3ccccc3)c2N1` gave a GI50 [1] of 16400 nM and a GI50 (U-937) of 210 nM.
With `Cc1cn(-c2cc(NC(=O)Nc3ccc(C4=Nc5cnn(Cc6ccccc6)c5NC(=O)C4)cc3)cc(C(F)(F)F)c2)cn1` the GI50 [1] was > 30000 nM and the GI50 (U-937) was > 30000 nM.
In the case of `COc1ccc(Cn2ncc3c2NC(=O)CC(c2cccc(NC(=O)Nc4cccc(C(F)(F)F)c4)c2)=N3)cc1`, the GI50 [1] is reported as 250 nM and the GI50 (U-937) is reported as 280 nM.
Work on `O=C1CC(c2cccc(NC(=O)c3ccc(Cl)c(C(F)(F)F)c3)c2)=Nc2cnn(Cc3ccccc3)c2N1` yielded an inhibition [3] of 0%, an inhibition [4] of 0% and an inhibition [5] of 92.9%. It also gave an inhibition [6] of 0%, a GI50 [1] of 430 nM and an inhibition [7] of 0.5%. For the same molecule, the inhibition [8] was 4.4%, the inhibition [9] was 1.6% and the inhibition [10] was 0%. The inhibition [11] was 85.6%, the inhibition [12] was 75.2% and the inhibition [13] was 0%. It also gave an inhibition [14] of 0%, an inhibition [15] of 0% and an inhibition [16] of 0%. The inhibition [17] was 0%, the inhibition [18] was 0% and the inhibition [19] was 19.3%. It also gave an IC50 [20] of 961 nM, an IC50 [21] of 2150 nM and a GI50 (U-937) of 60 nM. The inhibition [22] was 0%, the inhibition [23] was 1.9% and the inhibition [24] was 4.3%. For the same molecule, the inhibition [25] was 1.3%, the inhibition [26] was 0% and the inhibition [27] was 6.5%. For the same molecule, the inhibition [28] was 0%, the inhibition [29] was 17.8% and the inhibition [30] was 0%. For the same molecule, the IC50 ([31]; read-out: IC50) was 655 nM, the inhibition [32] was 4.6% and the inhibition [33] was 0.2%. For the same molecule, the inhibition [34] was 0.9%, the inhibition [35] was 0% and the inhibition [36] was 0%. For the same molecule, the inhibition [37] was 0%, the inhibition [38] was 5.6% and the inhibition [39] was 3.6%. The inhibition [40] was 7%.
With `O=C1CC(c2cccc(NC(=O)c3cc(N4CCOCC4)cc(C(F)(F)F)c3)c2)=Nc2cnn(Cc3ccccc3)c2N1` the GI50 [1] was > 30000 nM and the GI50 (U-937) was > 30000 nM.
With `O=C1CC(c2ccc(NC(=O)Nc3ccc(Cl)c(C(F)(F)F)c3)cc2)=Nc2cnn(Cc3ccccc3)c2N1` the GI50 [1] was 1190 nM and the GI50 (U-937) was 8680 nM.
In the case of `O=C1CC(c2cccc(NC(=O)Nc3ccc(Cl)cc3)c2)=Nc2cn[nH]c2N1`, the GI50 [1] is reported as > 30000 nM and the GI50 (U-937) is reported as > 30000 nM.
For `Cc1cn(-c2cc(C(=O)Nc3ccc(C4=Nc5cnn(Cc6ccccc6)c5NC(=O)C4)cc3)cc(C(F)(F)F)c2)cn1`, the GI50 [1] was > 30000 nM and the GI50 (U-937) was > 30000 nM.
Molecule `O=C1CC(c2cccc(NC(=O)Nc3ccc(Cl)c(C(F)(F)F)c3)c2)=Nc2cnn(Cc3ccccc3)c2N1` has a GI50 [1] of 4450 nM, an IC50 [20] of 668 nM and a GI50 (U-937) of 7310 nM. The IC50 [31] was “Not Active”.
With `CNC(=O)c1cc(Oc2ccc(NC(=O)Nc3ccc(Cl)c(C(F)(F)F)c3)cc2)ccn1` [SORAFENIB] the GI50 [1] was 5580 nM and the GI50 (U-937) was 2850 nM.
In the case of `COc1ccc(Cn2ncc3c2NC(=O)CC(c2cccc(NC(=O)Nc4cccc(Cl)c4)c2)=N3)cc1`, the GI50 [1] is reported as 910 nM and the GI50 (U-937) is reported as 630 nM.
In the case of `O=C1CC(c2cccc(NC(=O)c3ccc(N4CCOCC4)c(C(F)(F)F)c3)c2)=Nc2cnn(Cc3ccccc3)c2N1`, the GI50 [1] is reported as 2910 nM and the GI50 (U-937) is reported as 1750 nM.
Molecule `O=C1CC(c2ccc(NC(=O)c3ccc(Cl)c(C(F)(F)F)c3)cc2)=Nc2cnn(Cc3ccccc3)c2N1` has a GI50 [1] of 13100 nM and a GI50 (U-937) of 60 nM.
`COc1ccc(Cn2ncc3c2NC(=O)CC(c2cccc(NC(=O)Nc4cc(Cl)cc(Cl)c4)c2)=N3)cc1` showed a GI50 [1] of 780 nM and a GI50 (U-937) of 6480 nM.
For `Cc1cn(-c2cc(C(=O)Nc3cccc(C4=Nc5cnn(Cc6ccccc6)c5NC(=O)C4)c3)cc(C(F)(F)F)c2)cn1`, the GI50 [1] was > 30000 nM and the GI50 (U-937) was > 30000 nM.
